The source made the active and inactive calls. No cut-off for these calls is given here.
Columns and labels:
Jurkat = test: Cytotoxicity against human Jurkat cells after 72 hrs by MTT assay; type: functional, cell-based
Procedure, shortened: (§1)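 MTT microculture assay. Cells were seeded per well at 3 × 10³ (A-549, MCF-7, MDA-MB-231; DMEM), 5 × 10³ (HeLa; RPMI 1640) or 1 × 10⁴ (Jurkat, CEM; RPMI 1640), all with 10% FCS. Final concentrations were 10⁻⁴–10⁻⁶ mol·L⁻¹ (4 levels), for 72 h. MTT was then added for 4 h and SDS for 12 h, and A540 read. IC50 was taken against blank-corrected untreated control.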

HeLa = test: Cytotoxicity against human HeLa cells after 72 hrs by MTT assay; type: functional, cell-based
MCF7 = test: Cytotoxicity against human MCF7 cells after 72 hrs by MTT assay; type: functional, cell-based; conditions: MCF7, 72 h; procedure, shortened: as §1
A549 = test: Cytotoxicity against human A549 cells after 72 hrs by MTT assay; type: functional, cell-based; conditions: A549, 72 h
MDA-MB-231 = test: Cytotoxicity against human MDA-MB-231 cells after 72 hrs by MTT assay; type: functional, cell-based; conditions: MDA-MB-231, 72 h; procedure, shortened: as §1
CCRF-CEM = test: Cytotoxicity against human CCRF-CEM cells after 72 hrs by MTT assay; type: functional, cell-based; procedure, shortened: as §1
Bacillus subtilis = test: Antibacterial activity against Bacillus subtilis CCM 4062 at 20 ug/2.5 ul/6 mm disk after 24 hrs by disk diffusion assay; type: functional, organism-based
Procedure, shortened: (§2)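 Inoculum was prepared from an overnight blood-agar culture and adjusted in saline to 1.5 × 10⁸ CFU/ml (0.5 McFarland). It was swabbed evenly onto Mueller–Hinton or Sabouraud agar, and paper disks were applied. Plates were incubated 24 h at 37 °C. The read-out was inhibition-zone diameter around the disk, run alongside clinical antimicrobial reference agents.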

Streptococcus pyogenes = test: Antibacterial activity against Streptococcus pyogenes CCM 4425 at 20 ug/2.5 ul/6 mm disk after 24 hrs by disk diffusion assay; type: functional; procedure, shortened: as §2

CON1c2ccccc2[C@@]2(CN=C(SC)S2)[C@@H]1Oc1ccccc1 (relative stereo)
IC50 (Jurkat): 100 µM | IC50 (HeLa): 100 µM | IC50 (MCF7): 100 µM | IC50 (A549): 100 µM | IC50 (MDA-MB-231): 100 µM | IC50 (CCRF-CEM): 100 µM

COc1ccc(N[C@@H]2N(OC)c3ccccc3[C@@]23CN=C(SC)S3)cc1 (relative stereo)
IC50 (Jurkat): 34.8 µM | IC50 (HeLa): 81.5 µM | IC50 (MCF7): 100 µM | IC50 (A549): 73.9 µM | IC50 (MDA-MB-231): 100 µM | IC50 (CCRF-CEM): 10 µM

CON1c2ccccc2[C@@]2(CN=C(SC)S2)[C@@H]1Nc1ccc(C(F)(F)F)cc1 (relative stereo)
IC50 (Jurkat): 41.8 µM | IC50 (HeLa): 81.9 µM | IC50 (MCF7): 100 µM | IC50 (A549): 1 µM | IC50 (MDA-MB-231): 88 µM | Activity (Bacillus subtilis): Active | IC50 (CCRF-CEM): 74.3 µM

CON1c2ccccc2[C@@]2(CN=C(SC)S2)[C@H]1Nc1ccc(C(F)(F)F)cc1 (relative stereo)
IC50 (Jurkat): 28.4 µM | IC50 (HeLa): 34.9 µM | IC50 (MCF7): 66.8 µM | IC50 (A549): 46.6 µM | IC50 (MDA-MB-231): 31.1 µM | Activity (Bacillus subtilis): Active | IC50 (CCRF-CEM): 54 µM

CON1c2ccccc2[C@@]2(CN=C(SC)S2)[C@@H]1Nc1ccc(Cl)c(Cl)c1 (relative stereo)
IC50 (Jurkat): 10 µM | IC50 (HeLa): 15.4 µM | IC50 (MCF7): 100 µM | IC50 (A549): 24.7 µM | IC50 (MDA-MB-231): 35.5 µM | IC50 (CCRF-CEM): 100 µM

CON1c2ccccc2[C@@]2(CN=C(SC)S2)[C@H]1Nc1ccc(Cl)c(Cl)c1 (relative stereo)
IC50 (Jurkat): 21 µM | IC50 (HeLa): 21.8 µM | IC50 (MCF7): 22.6 µM | IC50 (A549): 21.1 µM | IC50 (MDA-MB-231): 20.7 µM | Activity (Bacillus subtilis): Active | IC50 (CCRF-CEM): 22.6 µM

CON1c2ccccc2[C@@]2(CN=C(SC)S2)[C@H]1Nc1ccc(C)c(C)c1 (relative stereo)
IC50 (Jurkat): 47.1 µM | IC50 (HeLa): 23.8 µM | IC50 (MCF7): 58 µM | IC50 (A549): 42.6 µM | IC50 (MDA-MB-231): 100 µM | IC50 (CCRF-CEM): 45.5 µM

CON1c2ccccc2[C@@]2(CN=C(SC)S2)[C@H]1Nc1ccccc1Cl (relative stereo)
IC50 (Jurkat): 43 µM | IC50 (HeLa): 100 µM | IC50 (MCF7): 100 µM | IC50 (A549): 82 µM | IC50 (MDA-MB-231): 100 µM | IC50 (CCRF-CEM): 75.8 µM

CN[C@@H]1N(OC)c2ccccc2[C@@]12CN=C(SC)S2 (relative stereo)
IC50 (Jurkat): 100 µM | IC50 (HeLa): 33.6 µM | IC50 (MCF7): 100 µM | IC50 (A549): 100 µM | IC50 (MDA-MB-231): 100 µM | IC50 (CCRF-CEM): 100 µM

CO[C@H]1N(OC)c2ccccc2[C@@]12CN=C(SC)S2 (relative stereo)
IC50 (Jurkat): 30.2 µM | IC50 (HeLa): 48.9 µM | IC50 (MCF7): 100 µM | IC50 (A549): 100 µM | IC50 (MDA-MB-231): 100 µM | IC50 (CCRF-CEM): 100 µM

COc1cccc2c1C(=O)c1c(O)c3c(c(O)c1C2=O)C[C@@](O)(C(=O)CO)C[C@@H]3O[C@H]1C[C@H](N)[C@H](O)[C@H](C)O1 [DOXORUBICIN]
IC50 (Jurkat): 0.078 µM | IC50 (MCF7): 0.5 µM | IC50 (MDA-MB-231): 0.2 µM | IC50 (CCRF-CEM): 0.09 µM

COc1ccc(N[C@H]2N(OC)c3ccccc3[C@@]23CN=C(SC)S3)cc1 (relative stereo)
IC50 (Jurkat): 69.4 µM | IC50 (HeLa): 100 µM | IC50 (MCF7): 100 µM | IC50 (A549): 100 µM | IC50 (MDA-MB-231): 64 µM | IC50 (CCRF-CEM): 15.5 µM

CON1c2ccccc2[C@@]2(CN=C(SC)S2)[C@H]1Nc1ccc([N+](=O)[O-])cc1 (relative stereo)
IC50 (Jurkat): 100 µM | IC50 (HeLa): 100 µM | IC50 (MCF7): 88 µM | IC50 (A549): 30.2 µM | IC50 (MDA-MB-231): 100 µM | IC50 (CCRF-CEM): 54.5 µM

CON1c2ccccc2[C@@]2(CN=C(SC)S2)[C@H]1Nc1ccc(C)cc1 (relative stereo)
IC50 (Jurkat): 33.3 µM | IC50 (HeLa): 36.8 µM | IC50 (MCF7): 100 µM | IC50 (A549): 100 µM | IC50 (MDA-MB-231): 100 µM | IC50 (CCRF-CEM): 100 µM

CON1c2ccccc2[C@@]2(CN=C(SC)S2)[C@H]1Nc1ccccc1 (relative stereo)
IC50 (Jurkat): 100 µM | IC50 (HeLa): 31.9 µM | IC50 (MCF7): 100 µM | IC50 (A549): 100 µM | IC50 (MDA-MB-231): 100 µM | IC50 (CCRF-CEM): 100 µM

CON1c2ccccc2[C@@]2(CN=C(SC)S2)[C@@H]1Nc1ccc(C)c(C)c1 (relative stereo)
IC50 (Jurkat): 10 µM | IC50 (HeLa): 54.9 µM | IC50 (MCF7): 100 µM | IC50 (A549): 100 µM | IC50 (MDA-MB-231): 100 µM | IC50 (CCRF-CEM): 100 µM

CON1c2ccccc2[C@@]2(CN=C(SC)S2)[C@H]1Nc1ccc(Br)cc1 (relative stereo)
IC50 (Jurkat): 33.4 µM | IC50 (HeLa): 81.5 µM | IC50 (MCF7): 34.1 µM | IC50 (A549): 35.1 µM | IC50 (MDA-MB-231): 100 µM | IC50 (CCRF-CEM): 28.7 µM

CON1c2ccccc2[C@@]2(CN=C(SC)S2)[C@H]1Oc1ccccc1 (relative stereo)
IC50 (Jurkat): 100 µM | IC50 (HeLa): 100 µM | IC50 (MCF7): 100 µM | IC50 (A549): 100 µM | IC50 (MDA-MB-231): 100 µM | IC50 (CCRF-CEM): 100 µM

CON1c2ccccc2[C@@]2(CN=C(SC)S2)[C@@H]1Nc1ccccc1Cl (relative stereo)
IC50 (Jurkat): 29.4 µM | IC50 (HeLa): 76.8 µM | IC50 (MCF7): 100 µM | IC50 (A549): 100 µM | IC50 (MDA-MB-231): 100 µM | IC50 (CCRF-CEM): 36 µM

CON1c2ccccc2[C@@]2(CN=C(SC)S2)[C@@H]1Nc1ccc(Cl)cc1 (relative stereo)
IC50 (Jurkat): 30.7 µM | IC50 (HeLa): 44.8 µM | IC50 (MCF7): 100 µM | IC50 (A549): 85.9 µM | IC50 (MDA-MB-231): 100 µM | IC50 (CCRF-CEM): 37.4 µM

CON1c2ccccc2[C@@]2(CN=C(SC)S2)[C@@H]1Nc1ccccc1 (relative stereo)
IC50 (Jurkat): 17.8 µM | IC50 (HeLa): 25.8 µM | IC50 (MCF7): 100 µM | IC50 (A549): 100 µM | IC50 (MDA-MB-231): 62 µM | IC50 (CCRF-CEM): 31.8 µM

CO[C@@H]1N(OC)c2ccccc2[C@@]12CN=C(SC)S2 (relative stereo)
IC50 (Jurkat): 57.4 µM | IC50 (HeLa): 53.2 µM | IC50 (MCF7): 100 µM | IC50 (A549): 100 µM | IC50 (MDA-MB-231): 100 µM | IC50 (CCRF-CEM): 100 µM

CON1c2ccccc2[C@@]2(CN=C(SC)S2)[C@@H]1Nc1ccc(C)cc1 (relative stereo)
IC50 (Jurkat): 6.6 µM | IC50 (HeLa): 100 µM | IC50 (MCF7): 100 µM | IC50 (A549): 100 µM | IC50 (MDA-MB-231): 78.7 µM | IC50 (CCRF-CEM): 64.7 µM

CON1c2ccccc2[C@@]2(CN=C(SC)S2)[C@H]1Nc1ccc(Cl)cc1 (relative stereo)
IC50 (Jurkat): 100 µM | IC50 (HeLa): 22.3 µM | IC50 (MCF7): 28.5 µM | IC50 (A549): 22.3 µM | IC50 (MDA-MB-231): 20.7 µM | IC50 (CCRF-CEM): 100 µM

COc1cc([C@@H]2c3cc4c(cc3[C@@H](O[C@@H]3O[C@@H]5CO[C@@H](C)O[C@H]5[C@H](O)[C@H]3O)[C@H]3COC(=O)[C@H]23)OCO4)cc(OC)c1O [ETOPOSIDE]
IC50 (Jurkat): 1.2 µM | IC50 (HeLa): 3.9 µM | IC50 (MCF7): 10.9 µM | IC50 (A549): 14.3 µM | IC50 (MDA-MB-231): 21.2 µM | IC50 (CCRF-CEM): 1.1 µM

CON1c2ccccc2[C@@]2(CN=C(SC)S2)[C@@H]1Nc1ccc([N+](=O)[O-])cc1 (relative stereo)
IC50 (Jurkat): 10 µM | IC50 (HeLa): 50 µM | IC50 (MCF7): 100 µM | IC50 (A549): 100 µM | IC50 (MDA-MB-231): 100 µM | IC50 (CCRF-CEM): 100 µM

CON1c2ccccc2[C@@]2(CN=C(SC)S2)[C@@H]1Nc1ccc(Br)cc1 (single isomer, unassigned)
diameter of the inhibition zone (DIZ) (Streptococcus pyogenes): 7 mm | IC50 (Jurkat): 29.3 µM | IC50 (HeLa): 55.7 µM | IC50 (MCF7): 100 µM | IC50 (A549): 100 µM | IC50 (MDA-MB-231): 100 µM | IC50 (CCRF-CEM): 54.8 µM
